Data from ChEMBL document CHEMBL1145109, “Discovery of 4-benzoyl-1-[(4-methoxy-1H- pyrrolo[2,3-b]pyridin-3-yl)oxoacetyl]-2- (R)-methylpiperazine (BMS-378806): a novel HIV-1 attachment inhibitor that interferes with CD4-gp120 interactions” (J Med Chem, 2003).

Columns and labels:
[1] = Inhibitory activity of compound against NL4-3 (T) tropic virus that utilizes the CXCR-4 co-receptor was determined; assay type: functional, nl4-3 tropic virus
[2] = system: Human immunodeficiency virus 1; assay: Cytotoxicity activity of compound against TLAV (dual) virus that utilizes both CXR4 and CCR5 co-receptor virus was determined; assay type: functional; conditions: Human immunodeficiency virus 1, TLAV
Method in brief: (§1)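 CC50 in µM, measured as cytotoxicity toward the host cells used for the antiviral assays, either MT-2 or PM1 cells.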

[3] = The maximum plasma concentration of compound after paroral administration of 10 (mg/kg) polyethelene glycol in dog was determined; assay type: ADME, organism-based, Canis lupus familiaris; design: dose 10 mg/kg, route oral; conditions: po
Method in brief: (§2)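 Given to rat, dog and cynomolgus monkey as a solution in poly(ethylene glycol) 400/ethanol (90:10 v/v), by intravenous and oral (po) dosing. The iv/po dose pairs in mg/kg were 5/5 or 1/5 in rat and 2/10 or 0.67/3.4 in dog and monkey. Plasma sampling gave Fpo (%), oral Cmax (µM), CLtot (mL/min/kg) and Vss (L/kg).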

[4] = The volume of distribution of compound was determined in monkey; assay type: ADME, organism-based; conditions: simiiformes, in vivo; read-out: Vss; method in brief: as §2
[5] = The total clearance time in rat was determined; assay type: ADME, organism-based; conditions: in vivo, read-out: CLtotal; method in brief: as §2
[6] = The volume of distribution of compound a was determined in dog; assay type: ADME, organism-based, Canis lupus familiaris; conditions: in vivo, read-out: Vss; method in brief: as §2
[7] = Inhibitory activity of compound against LAI (T) tropic virus that utilizes the CXCR-4 co-receptor was determined; assay type: functional
[8] = Cytotoxicity activity of compound in MT-2 cells against LAI (T) tropic virus that utilizes the CXCR-4 co-receptor virus was determined; assay type: functional; conditions: MT2; method in brief: as §1
[9] = The total clearance time in monkey was determined; assay type: ADME, organism-based; conditions: simiiformes, in vivo; read-out: CLtotal; method in brief: as §2
[10] = Oral bioavailability after paroral administration of 10 (mg/kg) polyethelene glycol in monkey was determined; assay type: ADME, organism-based; conditions: primates, in vivo; method in brief: as §2
[11] = system: Human immunodeficiency virus 1; assay: Inhibitory activity of compound against TLAV (dual) virus that utilizes both CXR4 and CCR5 co-receptor virus was determined; assay type: functional, organism-based; conditions: Human immunodeficiency virus 1, TLAV
[12] = Oral bioavailability after peroral administration of 5(mg/kg) polyethelene glycol in rat was determined; assay type: ADME, organism-based; conditions: in vivo; method in brief: as §2
[13] = system: Human immunodeficiency virus 1; assay: Inhibitory activity of compound against SF-2 (T) tropic virus that utilizes the CXCR-4 co-receptor was determined; assay type: functional, organism-based, sf-2 tropic virus
[14] = system: Human immunodeficiency virus 1; assay: Inhibitory activity of compound against BAl (M) Macrophage tropic virus that utilizes the CCR5 co-receptor was determined; assay type: functional, organism-based; conditions: Human immunodeficiency virus 1, CCR5
[15] = system: Human immunodeficiency virus 1; assay: Inhibitory activity of compound in MT-2 cells against JRFL (M) Macrophage tropic virus that utilizes the CCR5 was determined; assay type: functional, organism-based
[16] = The total clearance time in dog was determined; assay type: ADME, organism-based, Canis lupus familiaris; conditions: in vivo, read-out: CLtotal; method in brief: as §2
[17] = system: Human immunodeficiency virus 1; assay: Cytotoxicity activity of compound against BAl (M) Macrophage tropic virus that utilizes the CCR5 virus was determined; assay type: functional; conditions: Human immunodeficiency virus 1, CCR5; method in brief: as §1
[18] = The maximum plasma concentration of compound after peroral administration of 5(mg/kg) polyethelene glycol in rat was determined; assay type: ADME, organism-based; design: dose 5 mg/kg, route oral; conditions: po; method in brief: as §2
[19] = The maximum plasma concentration of compound after paroral administration of 10 (mg/kg) polyethelene glycol in monkey was determined; assay type: ADME, organism-based; design: dose 10 mg/kg, route oral; conditions: simiiformes, po; method in brief: as §2
[20] = Oral bioavailability after paroral administration of 10 (mg/kg) polyethelene glycol in dog was determined; assay type: ADME, organism-based, Canis lupus familiaris; conditions: in vivo; method in brief: as §2
[21] = The volume of distribution of compound was determined in rat; assay type: ADME, organism-based; conditions: in vivo, read-out: Vss; method in brief: as §2
[22] = The volume of distribution of compound against rat was determined; assay type: ADME, organism-based; conditions: in vivo, read-out: Vss; method in brief: as §2
[23] = system: Human immunodeficiency virus 1; assay: Cytotoxicity activity of compound in MT-2 cells against TLAV (dual) virus that utilizes both CXR4 and CCR5 co-receptor virus was determined; assay type: functional; conditions: Human immunodeficiency virus 1, TLAV, MT2; method in brief: as §1
[24] = system: Human immunodeficiency virus 1; assay: Inhibitory activity of compound against SF-162 (M) Macrophage tropic virus that utilizes the CCR5 was determined; assay type: functional, organism-based, sf-162 macrophage tropic virus; conditions: Human immunodeficiency virus 1, CCR5
[25] = Oral bioavailability after paroral administration of 5(mg/kg) polyethelene glycol in rat was determined; assay type: ADME, organism-based; conditions: in vivo
Method in brief: (§3)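 Oral dosing as a solution in PEG 400/ethanol (90:10 v/v). Separate iv arms were used for comparison: rat 1 mg/kg iv vs 5 mg/kg po, dog and cynomolgus monkey 0.67 mg/kg iv vs 3.4 mg/kg po. Oral bioavailability (Fpo, %) was derived from plasma exposure after oral relative to intravenous dosing.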

[26] = Oral bioavailability after paroral administration of 3.4(mg/kg) polyethelene glycol in dog was determined; assay type: ADME, organism-based, Canis lupus familiaris; conditions: in vivo; method in brief: as §3
[27] = system: Human immunodeficiency virus 1; assay: Inhibitory activity of compound against JRFL (M) Macrophage tropic virus that utilizes the CCR5 was determined; assay type: functional, organism-based; conditions: Human immunodeficiency virus 1, CCR5
[28] = The maximum plasma concentration of compound after paroral administration of 3.4(mg/kg) polyethelene glycol in monkey was determined; assay type: ADME, organism-based; design: dose 3.4 mg/kg, route oral; conditions: simiiformes, po; method in brief: as §2
[29] = system: Human immunodeficiency virus 1; assay: Cytotoxicity activity of compound in PM1 cells against BAl (M) Macrophage tropic virus that utilizes the CCR5 virus was determined; assay type: functional; conditions: Human immunodeficiency virus 1, PM1; method in brief: as §1
[30] = The maximum plasma concentration of compound after paroral administration of 3.4(mg/kg) polyethelene glycol in dog was determined; assay type: ADME, organism-based, Canis lupus familiaris; design: dose 3.4 mg/kg, route oral; conditions: po; method in brief: as §2
[31] = The maximum plasma concentration of compound after paroral administration of 5(mg/kg) polyethelene glycol in rat was determined; assay type: ADME, organism-based; design: dose 5 mg/kg, route oral; conditions: po; method in brief: as §2
[32] = The volume of distribution of compound was determined in dog; assay type: ADME, organism-based, Canis lupus familiaris; conditions: in vivo, read-out: Vss; method in brief: as §2
[33] = Oral bioavailability after paroral administration of 3.4(mg/kg) polyethelene glycol in monkey was determined; assay type: ADME, organism-based; conditions: primates, in vivo; method in brief: as §3

EC50 [1]	Vd [4]	clearance [5]	EC50 [7]	clearance [9]	EC50 [11]	EC50 [13]	EC50 [14]	clearance [16]	EC50 [24]	Structure (SMILES)	CC50 [8]	CC50 [23]	CC50 [29]	also measured
0.0308 µM	0.24 L/kg	48 mL/min/kg	0.00293 µM	3.1 mL/min/kg	0.0136 µM	0.0624 µM	0.0181 µM	2.4 mL/min/kg	–	O=C(C(=O)N1CCN(C(=O)c2ccccc2)CC1)c1c[nH]c2cccc(F)c12	146 µM	–	–	CC50 [2]: 146 µM; Cmax [3]: 18 µM; Vd [6]: 1.8 L/kg; bioavailability [10]: 100%; bioavailability [12]: 9.4%; EC50 [15]: 0.00239 µM; CC50 [17]: 52.5 µM; Cmax [18]: 0.15 µM; Cmax [19]: 34 µM; bioavailability [20]: 100%; Vd [21]: 0.99 L/kg
0.00294 µM	0.39 L/kg	32 mL/min/kg	0.00268 µM	10 mL/min/kg	0.00085 µM	0.0265 µM	0.0155 µM	5.2 mL/min/kg	0.00346 µM	COc1ccnc2[nH]cc(C(=O)C(=O)N3CCN(C(=O)c4ccccc4)C[C@H]3C)c12	> 300 µM	> 300 µM	> 300 µM	Vd [22]: 0.56 L/kg; bioavailability [25]: 19%; bioavailability [26]: 77%; EC50 [27]: 0.00147 µM; Cmax [28]: 0.51 µM; Cmax [30]: 7.4 µM; Cmax [31]: 0.22 µM; Vd [32]: 0.47 L/kg; bioavailability [33]: 24%
5.13 µM	–	–	0.086 µM	–	0.149 µM	1.03 µM	28.7 µM	–	0.23 µM	O=C(C(=O)N1CCN(C(=O)c2ccccc2)CC1)c1c[nH]c2ccccc12	145 µM	145 µM	> 200 µM	–
